The values that follow come from ChEMBL document CHEMBL1157779, “Merging the structural motifs of functionalized amino acids and alpha-aminoamides: compounds with significant anticonvulsant activities” (J Med Chem, 2010).

The subject of series [1] is Mus musculus. Description: Anticonvulsant activity in albino mouse assessed as protection against subcutaneous metrazole-induced seizures up to 300 mg/kg, ip after 0.5 hrs. Set-up: dose 300 mg/kg. It counts as functional, organism-based. The procedure, abridged:
(§1)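 Male albino Carworth Farms No. 1 mice dosed ip under NIH Anticonvulsant Screening Program; subcutaneous Metrazol seizure challenge at 0.5 and 4 h after doses up to 300 mg/kg.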

Series [2] concerns Mus musculus. Description: Anticonvulsant activity in albino mouse assessed as protection against subcutaneous metrazole-induced seizures up to 300 mg/kg, ip after 4 hrs. It counts as functional, organism-based. Set-up: dose 300 mg/kg. The procedure, abridged: as §1
For series [3], the system named is Mus musculus. The experiment in a line: Anticonvulsant activity in ip dosed albino mouse assessed as inhibition of maximal electroshock-induced seizures after 4 hrs. It counts as functional. The procedure, abridged:
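Male albino Carworth Farms No. 1 mice given compound ip; maximal electroshock applied and protection scored as blockade of hind limb extension; identification screening, then ED50 (mg/kg) from quantitative testing for active compounds.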
Background: Protection in the maximal electroshock model is a classic sign of anticonvulsant action.

The subject of series [4] is Mus musculus. The experiment in a line: Anticonvulsant activity in ip dosed albino mouse assessed as inhibition of maximal electroshock-induced seizures after 0.5 hrs. It counts as functional.
For series [5], the system named is Rattus norvegicus. Description: Anticonvulsant activity in po dosed Sprague-Dawley albino rat assessed as inhibition of maximal electroshock-induced seizures after 0.25 to 4 hrs. Format: functional. The procedure, abridged: (§2)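 Male albino Sprague-Dawley rats dosed orally; maximal electroshock seizures, protection scored as blockade of hind limb extension, tested at set times after dosing; ED50 in mg/kg from quantitative evaluation for active compounds.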

Series [6] is described as follows: Behavioral toxicity in po dosed Sprague-Dawley albino rat after 0.25 to 4 hrs. Particulars: in vivo. Format: organism-based. The procedure, abridged:
(§3)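 Oral dosing in male albino Sprague-Dawley rats with behavioral toxicity observation at set times after dosing, doses up to 500 mg/kg.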

A short description of series [7]: Toxicity in ip dosed albino mouse after 0.5 hrs by rotarod test. It counts as organism-based. The settings on record: albino, in vivo.
The test system of series [8] is Mus musculus. Description: Anticonvulsant activity in ip dosed albino mouse assessed as protection against subcutaneous metrazole-induced seizures. Format: functional. The procedure, abridged: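 Subcutaneous Metrazol seizure model in male albino Carworth Farms No. 1 mice, ip dosing. Doses up to 300 mg/kg tested at two time points (0.5 and 4 h).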
In series [9] the test system is Mus musculus. The experiment in a line: Anticonvulsant activity in ip dosed albino mouse assessed as inhibition of maximal electroshock-induced seizures after 1 hr. Format: functional. The procedure, abridged:
(§4)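 Male albino Carworth Farms No. 1 mice dosed intraperitoneally; screened via the NIH Anticonvulsant Screening Program. Protection scored as blocking of hind limb extension after maximal electroshock. Median effective dose (ED50, mg/kg) obtained in quantitative evaluations of active compounds. Rotorod test gave TD50 for neurological impairment, and PI = TD50/ED50.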

Series [10] can be described thus: Toxicity in ip dosed albino mouse after 4 hrs by rotarod test. It counts as organism-based. Particulars: in vivo. The procedure, abridged: (§5)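 Male albino Carworth Farms No. 1 mice dosed ip; neurological impairment by rotorod test at set times; TD50 (mg/kg) determined for compounds active in MES.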
Series [11] has as its system Rattus norvegicus. Description: Anticonvulsant activity in po dosed Sprague-Dawley albino rat assessed as inhibition of maximal electroshock-induced seizures after 4 hrs. Format: functional. The procedure, abridged:
as §2

A short description of series [12]: Behavioral toxicity in po dosed Sprague-Dawley albino rat after 4 hrs. It counts as organism-based. Particulars: Sprague-Dawley, in vivo. The procedure, abridged: as §3
Series [13] in a line: Toxicity in ip dosed albino mouse by rotarod test. Format: organism-based. Particulars: in vivo. The procedure, abridged: as §5
In general terms: Falling from the rotarod earlier than controls is read as motor impairment.

Series [14] deals with Mus musculus. The experiment in a line: Anticonvulsant activity in ip dosed albino mouse assessed as protection against 6 Hz electric shock-induced seizures after […]. Format: functional.
Series [15] concerns Rattus norvegicus. Description: Anticonvulsant activity in po dosed Sprague-Dawley albino rat assessed as inhibition of maximal electroshock-induced seizures after 1 hr. It counts as functional. The procedure, abridged:
as §2

A short description of series [16]: Behavioral toxicity in po dosed Sprague-Dawley albino rat after […]. Format: organism-based. Particulars: in vivo.
Series [17] has as its system Rattus norvegicus. The experiment in a line: Behavioral toxicity in po dosed Sprague-Dawley albino rat. The settings on record: in vivo. Format: organism-based.
The species entered for series [18] is Rattus norvegicus. The experiment in a line: Protective index, ratio of TD50 for Sprague-Dawley albino rat to anticonvulsant ED50 for Sprague-Dawley albino rat. It counts as functional. The procedure, abridged: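 Rat, oral: behavioral-toxicity TD50 divided by MES ED50, both in mg/kg.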
In series [19] the test system is Rattus norvegicus. Description: Behavioral toxicity in po dosed Sprague-Dawley albino rat after 1 hr. The settings on record: in vivo, 1 h. Format: organism-based. The procedure, abridged:
as §3

Series [20] concerns Mus musculus. The experiment in a line: Anticonvulsant activity in ip dosed albino mouse assessed as inhibition of maximal electroshock-induced seizures. It counts as functional. The procedure, abridged: as §4
The species named for series [21] is Mus musculus. Description: Protective index, ratio of TD50 for albino mouse to anticonvulsant ED50 for albino mouse. It counts as functional.

Active and inactive are the calls of the source. The calls are words filed in the database; no cut-off is given here. Bounds are passed on as bounds.

In the case of `COC[C@H](NC(C)=O)C(=O)NCc1ccc(OCc2cccc(F)c2)cc1`, the result in series [1] and in [2] was inactive.

Turning to `CC(=O)N[C@@H](C)C(=O)NCc1ccc(OCc2cccc(F)c2)cc1`, the ED50 (usually the midpoint of the dose-response relation) in [3] is more than 300 mg/kg; in series [4], 100 mg/kg; in series [5], more than 30 mg/kg. Moreover, in series [6], the TD50 (in general, the dose at which the toxic effect under study appears in half of the subjects) was more than 30 mg/kg. For the same compound, the result in series [1] and in series [2] was inactive.

In the case of `COCC(NCc1ccc(OCc2cccc(F)c2)cc1)C(N)=O` (racemic), the ED50 was 30 mg/kg in series [4] and more than 300 mg/kg in series [8]. The compound also showed a TD50 at 0.5 h in series [7] of 100 mg/kg.

Turning to `COC[C@@H](NC(C)=O)C(=O)NCc1ccc(C#Cc2cccc(F)c2)cc1`, the ED50 in [3] was less than 100 mg/kg; in series [9], more than 30 mg/kg; in [11], 1.4 mg/kg. Moreover, the TD50 at 4 h was found to be 100 mg/kg in [10] and 63 mg/kg in [12].

With `CC(=O)NC(C(=O)NCc1ccccc1)c1ccco1` (racemic), in series [13], the TD50 stood at 40 mg/kg.

As for `COC[C@@H](NC(C)=O)C(=O)NCc1ccc(OCCc2cccc(F)c2)cc1`, the ED50 in series [3] and in series [4] was 30 mg/kg throughout. In series [7], this compound had a TD50 at 0.5 h of 30 mg/kg.

`NC(=O)C(NCc1ccc(OCc2cccc(F)c2)cc1)c1ccco1.O=C(O)C(=O)O` (racemic): the ED50 in series [4] is 10 mg/kg; in series [8] it was 100 mg/kg. The TD50 at 0.5 h in series [7] came out at 100 mg/kg.

Take `COC[C@@H](NC(C)=O)C(=O)NCc1ccc(/C=C/c2cccc(F)c2)cc1`: the ED50 in series [4] is 30 mg/kg; in [14] it was less than 30 mg/kg; in series [15] it was 30 mg/kg; in [11], 30 mg/kg. The compound also displayed a TD50 at 0.5 h in [7] of 100 mg/kg. The TD50 at […] in series [16] was more than 30 mg/kg.

As for `COC[C@@H](NC(C)=O)C(=O)NCc1ccc(NCc2cccc(F)c2)cc1`, the ED50 in [4] was determined as 10 mg/kg. This compound showed a TD50 at 0.5 h in [7] of 30 mg/kg.

Turning to `COC[C@@H](NC(C)=O)C(=O)NCc1ccc(OCc2ccc(F)cc2)cc1`, the ED50 in series [4] was 10 mg/kg. The TD50 at 0.5 h in series [7] was determined as 30 mg/kg.

Take `COC[C@@H](NC(C)=O)C(=O)NCc1ccc(-c2cccc(F)c2)cc1`: the results for the ED50 in series [4], in [14] and in [15] were 10 mg/kg, less than 30 mg/kg and 2.4 mg/kg, respectively. In series [7], this compound showed a TD50 at 0.5 h of 100 mg/kg. The TD50 in series [17] was more than 500 mg/kg. Moreover, in series [18], the “Ratio TD50/ED50” value is more than 250.

For the compound `COC[C@@H](NC(C)=O)C(=O)NCc1ccc(CCc2cccc(F)c2)cc1`, the ED50 in series [4] is 10 mg/kg; in [15] it was less than 30 mg/kg. The compound also registered a TD50 at 0.5 h in [7] of 30 mg/kg. This compound yielded a TD50 in [19] of more than 30 mg/kg.

For `CC(=O)NC(C(=O)NCc1ccc(OCc2cccc(F)c2)cc1)c1ccccn1` (racemic), the ED50 in [4] came to 28 mg/kg. This compound also came in with a TD50 at 4 h in series [12] of more than 30 mg/kg. The result in [1] and in series [2] was inactive.

`C[C@H](NCc1ccc(OCc2cccc(F)c2)cc1)C(N)=O` [SAFINAMIDE]: the ED50 in [20] was determined as 8 mg/kg; in series [8] it was 27 mg/kg. For the same compound, the TD50 in [13] came out at 630 mg/kg. The “Ratio TD50/ED50” value in [21] was determined as 78. The outcome in [1] and in [2] was inactive.
